Assay results published in ChEMBL document CHEMBL4261527, “Benzylsulfanyl benzo-heterocycle amides and hydrazones as new agents against drug-susceptible and resistant Mycobacterium tuberculosis” (Medchemcomm, 2017).
In brackets after ≈: the same amount, converted by molar mass.

Tests used:
[1] = test system: Mycobacterium tuberculosis; assay: Antimycobacterial activity against Mycobacterium tuberculosis H37Rv ATCC 27294 measured after 7 days by microplate alamar blue assay; assay type: functional; conditions: H37Rv ATCC 27294, 168 h
Outline: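 Mtb H37Rv (ATCC 27294) grown in Middlebrook 7H12 broth; MIC read by Microplate Alamar Blue Assay (MABA).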

[2] = test system: Mycobacterium tuberculosis; assay: Antimycobacterial activity against drug-susceptible Mycobacterium tuberculosis clinical isolate; assay type: functional
Outline: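 Clinical isolates coded 960 (drug-susceptible), 330 (MDR) and 431 (XDR); MIC reported in μM.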

[3] = test system: Mycobacterium tuberculosis; assay: Antimycobacterial activity against p-aminosalicyclic acid-resistant Mycobacterium tuberculosis ATCC 35821 by resazurin dye based fluorimetric method; assay type: functional
[4] = Cytotoxicity against African green monkey Vero cells assessed as cell viability at 0.01 ug/ml after 72 hrs by CCK8 assay (reference value: 100%); assay type: cell-based; conditions: chlorocebus sabaeus, read-out: Activity
Outline: (§1)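 Vero cells exposed to 0.01–20 μg/mL compound; vehicle control 0.625% DMSO set as 100%. Result given as percent cell viability.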

[5] = Cytotoxicity against African green monkey Vero cells assessed as cell viability at 0.02 ug/ml after 72 hrs by CCK8 assay (reference value: 100%); assay type: cell-based; conditions: chlorocebus sabaeus, read-out: Activity; outline: as §1
[6] = Cytotoxicity against African green monkey Vero cells assessed as cell viability at 0.039 ug/ml after 72 hrs by CCK8 assay (reference value: 100%); assay type: cell-based; conditions: chlorocebus sabaeus, read-out: Activity; outline: as §1
[7] = Cytotoxicity against African green monkey Vero cells assessed as cell viability at 0.078 ug/ml after 72 hrs by CCK8 assay (reference value: 100%); assay type: cell-based; conditions: chlorocebus sabaeus, read-out: Activity; outline: as §1
[8] = Cytotoxicity against African green monkey Vero cells assessed as cell viability at 0.156 ug/ml after 72 hrs by CCK8 assay (reference value: 100%); assay type: cell-based; conditions: chlorocebus sabaeus, read-out: Activity; outline: as §1
[9] = Cytotoxicity against African green monkey Vero cells assessed as cell viability at 0.312 ug/ml after 72 hrs by CCK8 assay (reference value: 100%); assay type: cell-based; conditions: chlorocebus sabaeus, read-out: Activity; outline: as §1
[10] = Cytotoxicity against African green monkey Vero cells assessed as cell viability at 0.625 ug/ml after 72 hrs by CCK8 assay (reference value: 100%); assay type: cell-based; conditions: chlorocebus sabaeus, read-out: Activity; outline: as §1
[11] = Cytotoxicity against African green monkey Vero cells assessed as cell viability at 1.25 ug/ml after 72 hrs by CCK8 assay (reference value: 100%); assay type: cell-based; conditions: chlorocebus sabaeus, read-out: Activity; outline: as §1
[12] = Cytotoxicity against African green monkey Vero cells assessed as cell viability at 2.5 ug/ml after 72 hrs by CCK8 assay (reference value: 100%); assay type: cell-based; conditions: chlorocebus sabaeus, read-out: Activity; outline: as §1
[13] = Cytotoxicity against African green monkey Vero cells assessed as cell viability at 5 ug/ml after 72 hrs by CCK8 assay (reference value: 100%); assay type: cell-based; conditions: chlorocebus sabaeus, read-out: Activity; outline: as §1
[14] = Cytotoxicity against African green monkey Vero cells assessed as cell viability at 10 ug/ml after 72 hrs by CCK8 assay (reference value: 100%); assay type: cell-based; conditions: chlorocebus sabaeus, read-out: Activity; outline: as §1
[15] = Cytotoxicity against African green monkey Vero cells assessed as cell viability at 20 ug/ml after 72 hrs by CCK8 assay (reference value: 100%); assay type: cell-based; conditions: chlorocebus sabaeus, read-out: Activity; outline: as §1
[16] = Stability in human liver microsomes assessed as parent compound remaining after 15 mins by LC-MS/MS analysis; assay type: ADME, microsome; conditions: read-out: Stability
Outline: (§2)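 Compound incubated with human liver microsomes; percent remaining measured at 15, 30 and 60 min, relative to the amount at 0 min taken as 100%.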

[17] = Stability in human liver microsomes assessed as parent compound remaining after 30 mins by LC-MS/MS analysis; assay type: ADME, microsome; conditions: read-out: Stability; outline: as §2
[18] = Stability in human liver microsomes assessed as parent compound remaining after 60 mins by LC-MS/MS analysis; assay type: ADME, microsome; conditions: read-out: Stability; outline: as §2

## O=C(N/N=C/c1ccc(CSc2nc3ccccc3o2)cc1)c1ccncc1
[1]
  MIC: 0.24 µM (≈ 0.0932 µg/mL)
[2]
  MIC: 0.2 µM (≈ 0.0777 µg/mL)
[3]
  MIC: 0.312 µg/mL (≈ 0.803 µM)
[4]
  viability at 72 h, 0.01 ug/ml: 127%
[5]
  viability at 72 h, 0.02 ug/ml: 127%
[6]
  viability at 72 h, 0.039 ug/ml: 127%
[7]
  viability at 72 h, 0.078 ug/ml: 119%
[8]
  viability at 72 h, 0.156 ug/ml: 122%
[9]
  viability at 72 h, 0.312 ug/ml: 120%
[10]
  viability at 72 h, 0.625 ug/ml: 118%
[11]
  viability at 72 h, 1.25 ug/ml: 123%
[12]
  viability at 72 h, 2.5 ug/ml: 123%
[13]
  viability at 72 h, 5 ug/ml: 123%
[14]
  viability at 72 h, 10 ug/ml: 130%
[15]
  viability at 72 h, 20 ug/ml: 109%
[16]
  remaining at 0.25 h: 90.1%
[17]
  remaining at 0.5 h: 76.5%
[18]
  remaining at 1 h: 66.6%

## O=C(NCc1ccc(CSc2nc3ccccc3s2)cc1)c1ccncc1
[1]
  MIC: > 128 µM

## O=C(NCc1ccc(CSc2nc3ccccc3o2)cc1)c1cccnc1
[1]
  MIC: 58.2 µM (≈ 21.9 µg/mL)

## O=C(N/N=C/c1ccc(CSc2nc3ccccc3o2)cc1)c1cccnc1
[1]
  MIC: 24.8 µM (≈ 9.63 µg/mL)

## O=C(NCc1ccc(CSc2nc3ccccc3[nH]2)cc1)c1cccnc1
[1]
  MIC: 60.3 µM (≈ 22.6 µg/mL)

## O=C(N/N=C/c1ccc(CSc2nc3ccccc3[nH]2)cc1)c1ccncc1
[1]
  MIC: 0.23 µM (≈ 0.0891 µg/mL)
[2]
  MIC: 0.2 µM (≈ 0.0775 µg/mL)
[3]
  MIC: 0.312 µg/mL (≈ 0.805 µM)
[4]
  viability at 72 h, 0.01 ug/ml: 119%
[5]
  viability at 72 h, 0.02 ug/ml: 116%
[6]
  viability at 72 h, 0.039 ug/ml: 115%
[7]
  viability at 72 h, 0.078 ug/ml: 116%
[8]
  viability at 72 h, 0.156 ug/ml: 115%
[9]
  viability at 72 h, 0.312 ug/ml: 111%
[10]
  viability at 72 h, 0.625 ug/ml: 112%
[11]
  viability at 72 h, 1.25 ug/ml: 119%
[12]
  viability at 72 h, 2.5 ug/ml: 114%
[13]
  viability at 72 h, 5 ug/ml: 113%
[14]
  viability at 72 h, 10 ug/ml: 107%
[15]
  viability at 72 h, 20 ug/ml: 107%
[16]
  remaining at 0.25 h: 76.5%
[17]
  remaining at 0.5 h: 62%
[18]
  remaining at 1 h: 44.6%

## O=C(NCc1ccc(CSc2nc3ccccc3o2)cc1)c1ccncc1
[1]
  MIC: 0.9 µM (≈ 0.338 µg/mL)
[2]
  MIC: 16 µM (≈ 6.01 µg/mL)

## O=C(NCc1ccc(CSc2nc3ccccc3s2)cc1)c1cccnc1
[1]
  MIC: > 128 µM

## O=C(N/N=C/c1ccc(CSc2nc3ccccc3s2)cc1)c1ccncc1
[1]
  MIC: 0.24 µM (≈ 0.0971 µg/mL)
[2]
  MIC: 0.2 µM (≈ 0.0809 µg/mL)
[3]
  MIC: 0.625 µg/mL (≈ 1.55 µM)
[4]
  viability at 72 h, 0.01 ug/ml: 97%
[5]
  viability at 72 h, 0.02 ug/ml: 103%
[6]
  viability at 72 h, 0.039 ug/ml: 99%
[7]
  viability at 72 h, 0.078 ug/ml: 99%
[8]
  viability at 72 h, 0.156 ug/ml: 97%
[9]
  viability at 72 h, 0.312 ug/ml: 98%
[10]
  viability at 72 h, 0.625 ug/ml: 94%
[11]
  viability at 72 h, 1.25 ug/ml: 103%
[12]
  viability at 72 h, 2.5 ug/ml: 101%
[13]
  viability at 72 h, 5 ug/ml: 103%
[14]
  viability at 72 h, 10 ug/ml: 96%
[15]
  viability at 72 h, 20 ug/ml: 91%
[16]
  remaining at 0.25 h: 76.3%
[17]
  remaining at 0.5 h: 57.2%
[18]
  remaining at 1 h: 34%

## O=C(N/N=C/c1ccc(CSc2nc3ccccc3[nH]2)cc1)c1cccnc1
[1]
  MIC: 114 µM (≈ 44.3 µg/mL)

## O=C(N/N=C/c1ccc(CSc2nc3ccccc3s2)cc1)c1cccnc1
[1]
  MIC: > 128 µM

## O=C(NCc1ccc(CSc2nc3ccccc3[nH]2)cc1)c1ccncc1
[1]
  MIC: 120 µM (≈ 45.1 µg/mL)

## COc1cc(/C=N/NC(=O)c2ccncc2)ccc1O [FTIVAZIDE]
[2]
  MIC: 0.25 µM (≈ 0.0678 µg/mL)
[3]
  MIC: 0.312 µg/mL (≈ 1.15 µM)
[4]
  viability at 72 h, 0.01 ug/ml: 95%
[5]
  viability at 72 h, 0.02 ug/ml: 105%
[7]
  viability at 72 h, 0.078 ug/ml: 114%
[8]
  viability at 72 h, 0.156 ug/ml: 96%
[9]
  viability at 72 h, 0.312 ug/ml: 103%
[10]
  viability at 72 h, 0.625 ug/ml: 100%
[11]
  viability at 72 h, 1.25 ug/ml: 105%
[12]
  viability at 72 h, 2.5 ug/ml: 110%
[13]
  viability at 72 h, 5 ug/ml: 100%
[14]
  viability at 72 h, 10 ug/ml: 95%
[15]
  viability at 72 h, 20 ug/ml: 90%

## NNC(=O)c1ccncc1 [ISONIAZID]
[1]
  MIC: 0.81 µM (≈ 0.111 µg/mL)
[2]
  MIC: 0.5 µM (≈ 0.0686 µg/mL)

## COc1c(N2C[C@@H]3CCCN[C@@H]3C2)c(F)cc2c(=O)c(C(=O)O)cn(C3CC3)c12 [MOXIFLOXACIN]
[1]
  MIC: 0.5 µM (≈ 0.201 µg/mL)

## O=[N+]([O-])c1cn2c(n1)OC[C@@H](OCc1ccc(OC(F)(F)F)cc1)C2 [PRETOMANID]
[1]
  MIC: 0.44 µM (≈ 0.158 µg/mL)

## CO[C@H]1/C=C/O[C@@]2(C)Oc3c(C)c(O)c4c(O)c(c(/C=N/N5CCN(C)CC5)c(O)c4c3C2=O)NC(=O)/C(C)=C\C=C\[C@H](C)[C@H](O)[C@@H](C)[C@@H](O)[C@@H](C)[C@H](OC(C)=O)[C@@H]1C [RIFAMPIN]
[1]
  MIC: 0.08 µM (≈ 0.0658 µg/mL)
[2]
  MIC: 0.07 µM (≈ 0.0576 µg/mL)

## CN[C@@H]1[C@H](O[C@H]2[C@H](O[C@H]3[C@H](O)[C@@H](O)[C@H](N=C(N)N)[C@@H](O)[C@@H]3N=C(N)N)O[C@@H](C)[C@]2(O)C=O)O[C@@H](CO)[C@H](O)[C@H]1O [STREPTOMYCIN]
[1]
  MIC: 0.48 µM (≈ 0.279 µg/mL)
